Source: ChEMBL document CHEMBL4033692, “Synthesis and biological research of novel azaacridine derivatives as potent DNA-binding ligands and topoisomerase II inhibitors” (Bioorg Med Chem, 2017)
Active and inactive are the calls of the source. No cut-off for these calls is given here.

Columns and labels:
HepG2 = test: Antiproliferative activity against human HepG2 cells after 48 hrs by MTT assay; type: functional, cell-based; details: HepG2, 48 h
Summary of the method: (§1)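 MTT assay. Cells were seeded at 5-10×10^3 per well and incubated overnight at 37 °C under 5% CO2. Graded compound concentrations or equal DMSO in fresh medium were then added for 48 h. MTT (5 mg/mL stock) was added for a further 4 h, formazan was dissolved in DMSO, and A490 was read. IC50 is given as mean ± S.D. of three experiments in triplicate.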

Homo sapiens [1] = species: Homo sapiens; test: Inhibition of human topoisomerase-2 at 50 to 100 uM using supercoiled pBR322 DNA as substrate after 10 to 15 mins by ethidium bromide staining based electrophoresis
Summary of the method: (§2)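 Relaxation of supercoiled pBR322 (500 ng) by 1 unit of human Top I or Top II, with or without compound in reaction buffer. Reactions ran 10-15 min at 37 °C and were stopped with loading buffer. Products were run on 1% agarose in TAE at 90 V for 25 min and stained with ethidium bromide under UV. Controls were CPT (Top I) and m-AMSA (Top II).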

U-937 [2] = test: Antiproliferative activity against human U937 cells after 48 hrs by MTT assay; type: functional, cell-based; details: U-937, 48 h; summary of the method: as §1
K562 = test: Antiproliferative activity against human K562 cells after 48 hrs by MTT assay; type: functional, cell-based; details: K562, 48 h; summary of the method: as §1
Homo sapiens [3] = species: Homo sapiens; test: Inhibition of human topoisomerase-2 at 50 uM using supercoiled pBR322 DNA as substrate after 10 to 15 mins by ethidium bromide staining based electrophoresis relative to control; summary of the method: as §2
Homo sapiens [4] = species: Homo sapiens; test: Inhibition of human topoisomerase-2 at 10 uM using supercoiled pBR322 DNA as substrate after 10 to 15 mins by ethidium bromide staining based electrophoresis relative to control; summary of the method: as §2
[5] = Antiproliferative activity against human QSG7701 cells after 48 hrs by MTT assay; type: cell-based; details: QSG7701, 48 h; summary of the method: as §1
[6] = target: T1, DNA topoisomerase 1 (Homo sapiens) (UniProt P11387); test: Inhibition of human topoisomerase-1 at 100 uM using supercoiled pBR322 DNA as substrate after 10 to 15 mins by ethidium bromide staining based electrophoresis; summary of the method: as §2
T1 sequence (whole entry): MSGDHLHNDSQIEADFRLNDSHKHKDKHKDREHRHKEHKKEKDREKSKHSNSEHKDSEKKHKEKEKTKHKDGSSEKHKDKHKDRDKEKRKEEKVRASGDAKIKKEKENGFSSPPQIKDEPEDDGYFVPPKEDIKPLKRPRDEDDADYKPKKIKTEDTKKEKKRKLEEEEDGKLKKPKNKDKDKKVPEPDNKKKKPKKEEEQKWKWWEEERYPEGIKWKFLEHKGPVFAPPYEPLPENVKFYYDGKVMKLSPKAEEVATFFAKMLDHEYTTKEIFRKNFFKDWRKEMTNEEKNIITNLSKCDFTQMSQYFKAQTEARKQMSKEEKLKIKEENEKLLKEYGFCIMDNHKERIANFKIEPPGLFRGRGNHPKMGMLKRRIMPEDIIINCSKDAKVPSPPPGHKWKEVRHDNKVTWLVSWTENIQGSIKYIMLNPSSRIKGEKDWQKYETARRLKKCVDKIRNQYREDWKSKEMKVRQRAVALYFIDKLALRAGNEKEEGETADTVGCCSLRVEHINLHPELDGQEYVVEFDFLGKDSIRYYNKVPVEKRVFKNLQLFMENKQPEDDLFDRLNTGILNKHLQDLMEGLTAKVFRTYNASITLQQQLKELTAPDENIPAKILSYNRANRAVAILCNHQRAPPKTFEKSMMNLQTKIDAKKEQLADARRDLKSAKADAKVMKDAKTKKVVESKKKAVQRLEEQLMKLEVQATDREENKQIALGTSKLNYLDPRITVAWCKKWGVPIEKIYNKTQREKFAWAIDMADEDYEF

A549 = test: Antiproliferative activity against human A549 cells after 48 hrs by MTT assay; type: functional, cell-based; details: A549, 48 h; summary of the method: as §1
HeLa = test: Antiproliferative activity against human HeLa cells after 48 hrs by MTT assay; type: functional, cell-based; summary of the method: as §1
U-937 [7] = test: Induction of apoptosis in human U937 cells assessed as increase in cleaved caspase-3 protein expression at 1 to 2.5 uM after 48 hrs by Western blot analysis; type: functional, cell-based
Summary of the method: (§3)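 U937 cells in dishes were exposed to 1 or 2.5 µM for 48 h and lysed on ice for 0.5 h. Protein was quantified by BCA, run on 12% SDS-PAGE and transferred to PVDF. Membranes were blocked in 5% milk for 1 h, and primary antibody was applied overnight at 4 °C. Cleaved caspase-3/7/8 was detected with β-actin as loading control.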

U-937 [8] = test: Induction of apoptosis in human U937 cells assessed as live cells at 2.5 uM after 48 hrs by Annexin-V FITC/propidium iodide staining based flow cytometry (reference value: 92.4%); type: functional
Summary of the method: (§4)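 U937 cells were treated for 48 h at 0, 1 or 2.5 µM. Phosphatidylserine externalization (Annexin V-FITC) and membrane integrity (PI) were then read by flow cytometry using a kit per the manufacturer's instructions.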

Bos taurus [9] = species: Bos taurus; test: Binding affinity to calf thymus DNA after 5 mins by fluorescence emission spectral analysis
Summary of the method: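 Fluorescence titration in Tris-HCl pH 7.4. Compound came from a 5 mM DMSO stock, with ct DNA at final 0, 0.2, 0.7, 1, 1.5 and 2.5 µM. Mixtures were incubated 5 min before emission spectra were recorded. Quenching was fitted to F0/F = 1 + Kq[Q].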

U-937 [10] = test: Induction of apoptosis in human U937 cells assessed as live cells at 1 uM after 48 hrs by Annexin-V FITC/propidium iodide staining based flow cytometry (reference value: 92.4%); type: functional; summary of the method: as §4
U-937 [11] = test: Induction of apoptosis in human U937 cells assessed as late apoptotic cells at 2.5 uM after 48 hrs by Annexin-V FITC/propidium iodide staining based flow cytometry (reference value: 0.144%); type: functional; summary of the method: as §4
U-937 [12] = test: Induction of apoptosis in human U937 cells assessed as early apoptotic cells at 2.5 uM after 48 hrs by Annexin-V FITC/propidium iodide staining based flow cytometry (reference value: 7.42%); type: functional; summary of the method: as §4
U-937 [13] = test: Induction of apoptosis in human U937 cells assessed as necrotic cells at 1 uM after 48 hrs by Annexin-V FITC/propidium iodide staining based flow cytometry relative to control; type: functional; summary of the method: as §4
U-937 [14] = test: Induction of apoptosis in human U937 cells assessed as increase in cleaved caspase-7 protein expression at 1 to 2.5 uM after 48 hrs by Western blot analysis; type: functional, cell-based; summary of the method: as §3
U-937 [15] = test: Induction of apoptosis in human U937 cells assessed as late apoptotic cells at 1 uM after 48 hrs by Annexin-V FITC/propidium iodide staining based flow cytometry (reference value: 0.144%); type: functional; summary of the method: as §4
U-937 [16] = test: Induction of apoptosis in human U937 cells assessed as early apoptotic cells at 1 uM after 48 hrs by Annexin-V FITC/propidium iodide staining based flow cytometry (reference value: 7.42%); type: functional; summary of the method: as §4
U-937 [17] = test: Induction of apoptosis in human U937 cells assessed as increase in cleaved caspase-8 protein expression at 1 to 2.5 uM after 48 hrs by Western blot analysis; type: functional, cell-based; summary of the method: as §3
Bos taurus [18] = species: Bos taurus; test: Binding affinity to calf thymus DNA after 5 mins by UV-Visible absorption spectral analysis
Summary of the method: (§5)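 UV-vis titration in Tris-HCl pH 7.4 in a 1.0 cm quartz cell. Compound was at 40 µM (added from a 5 mM DMSO stock) with ct DNA at final 0, 0.75, 2.25, 3.75, 6.00 and 9.75 µM. Each mixture was incubated 5 min before the absorption spectrum was recorded.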

[19] = Safety index, ratio of compound IC50 to m-AMSA IC50 for human QSG7701 cells; type: ADME, cell-based; details: read-out: Ratio IC50
U-937 [20] = test: Induction of apoptosis in human U937 cells assessed as necrotic cells at 2.5 uM after 48 hrs by Annexin-V FITC/propidium iodide staining based flow cytometry relative to control; type: functional; summary of the method: as §4
Bos taurus [21] = species: Bos taurus; test: Binding affinity to calf thymus DNA assessed as bathochromic shift at 40 uM after 5 mins by UV-Visible absorption spectral analysis; summary of the method: as §5
U-937 [22] = test: Induction of apoptosis in human U937 cells after 48 hrs by Annexin-V FITC/propidium iodide staining based flow cytometry; type: functional, cell-based; summary of the method: as §4

SMILES	IC50 (HepG2) [µM]	topoisomerase II inhibition (active/inactive) (Homo sapiens [1])	IC50 (U-937 [2]) [µM]	IC50 (K562) [µM]	inhibition (Homo sapiens [3])	inhibition (Homo sapiens [4]) [%]	IC50 (HeLa) [µM]	IC50 [5] [µM]	further results
CC[C@@]1(O)C(=O)OCc2c1cc1n(c2=O)Cc2cc3ccccc3nc2-1 [CAMPTOTHECIN]	4.92						3.8	< 1	IC50 (A549): < 1 µM
COc1ccc2nc3cc(Cl)ccc3c(NCc3nc4ccccc4[nH]3)c2c1	> 20			> 20					
COc1ccc2nc3cc(Cl)ccc3c(Nc3ccccc3F)c2n1	> 20	Active	> 20	10.9	28.1%				
COc1ccc(Nc2c3ccc(Cl)cc3nc3ccc(OC)nc23)cc1	> 20	Active	> 20	13.8	> 50%				
COc1ccc2nc3cc(Cl)ccc3c(Nc3ccc(F)cc3)c2n1	> 20	Active	> 20	16.5	> 50%	> 40			

Now from value to molecule, other results behind:

IC50 (HepG2) [µM]	topoisomerase II inhibition (active/inactive) (Homo sapiens [1])	IC50 (U-937 [2]) [µM]	IC50 (K562) [µM]	inhibition (Homo sapiens [3])	inhibition (Homo sapiens [4]) [%]	IC50 (HeLa) [µM]	SMILES	IC50 [5] [µM]	further results
> 20	Active	> 20	13.7	> 50%	> 40		COc1ccc2nc3cc(Cl)ccc3c(Nc3ccncc3)c2n1		
> 20	Active	0.76	7.59	> 50%	75.1	14.8	COc1ccc2nc3cc(Cl)ccc3c(NCc3nc4ccccc4n3CCN(C)C)c2n1	21.2	inhibition [6]: Active; IC50 (A549): 13.1 µM
6.62	Active	0.57	6.06	> 50%		12.6	COc1ccc2nc3cc(Cl)ccc3c(NCc3nc4ccccc4[nH]3)c2n1	29.4	Activity (U-937 [7]): Active; Activity (U-937 [8]): 61.3%; Kq (Bos taurus [9]): 2.34 ×10⁵ /M; Activity (U-937 [10]): 75.8%; Activity (U-937 [11]): 12.2%; Activity (U-937 [12]): 26.2%; Activity (U-937 [13]): 0.227%; Activity (U-937 [14]): Active; Activity (U-937 [15]): 6.48%; Activity (U-937 [16]): 17.5%; Activity (U-937 [17]): Active; Kb (Bos taurus [18]): 3.34 ×10⁵ /M; selectivity ratio [19]: > 3; Activity (U-937 [20]): 0.322%; Activity (Bos taurus [21]): Active; Activity (U-937 [22]): Dose-dependent effect; IC50 (A549): 4.8 µM
> 20	Active	> 20	15.5	> 50%	> 40		COc1ccc2nc3cc(Cl)ccc3c(Nc3cccc(F)c3)c2n1		
> 20	Active	> 20	6.1	> 50%	> 40		COc1ccc2nc3cc(Cl)ccc3c(Nc3ccccc3Cl)c2n1		
> 20	Active	> 20	14	> 50%			COc1ccc2nc3cc(Cl)ccc3c(Nc3ccc(C)cc3C)c2n1		
5.21		0.61	0.88	Active	56.9	19.2	COc1cc(NS(C)(=O)=O)ccc1Nc1c2ccccc2nc2ccccc12 [AMSACRINE]	6.43	
